Holding throughout (type): functional
The test system of one assay is MCF7. The assay can be described thus: Anti-proliferative activity against human MCF7 cells incubated for 48 hrs by SRB assay. The settings on record: MCF7, 48 h. The essentials: (§1)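 SRB assay. Cells in DMEM with 10% FBS were seeded and grown 24 h at 37 °C in CO2. Compounds were diluted from a 10 mM DMSO stock to 1, 5 and 10 µM, with DMSO at most 0.1%, and exposed 48 h. Cells were fixed with 10% TCA for 60 min at 4 °C and stained 20 min at room temperature with 0.4% SRB in 1% acetic acid. Dye was eluted with 10 mM trizma base and absorbance read at 540 nm. Run in triplicate; GI50 given as mean ± SD of three determinations.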
On the technique in general: Sulforhodamine B stains cellular protein and so reports cell mass.

In a further assay the test system is HepG2. The experiment in a line: Anti-proliferative activity against human HepG2 cells incubated for 48 hrs by SRB assay. The settings on record: HepG2, 48 h. The essentials: as §1
Another assay concerns A549. The assay can be described thus: Anti-proliferative activity against human A549 cells incubated for 48 hrs by SRB assay. The settings on record: A549, 48 h.
The next assay relates to DU-145. The assay can be described thus: Anti-proliferative activity against human DU145 cells incubated for 48 hrs by SRB assay. The settings on record: DU-145, 48 h. The essentials: as §1

23 molecules from ChEMBL document CHEMBL3608272, “Design, synthesis and anticancer properties of novel oxa/azaspiro[4,5]trienones as potent apoptosis inducers through mitochondrial disruption” (2015) can be followed below.

SMILES strings stand for the structures.

`CN1C(=O)C(c2ccc(C#N)cc2)=C(c2ccccc2)C12C=CC(=O)C=C2`: the concentration for 50% growth inhibition (GI50) (usually the concentration giving 50% growth inhibition) in the assay with MCF7 was 13.6 µM; in the assay on HepG2, 16.6 µM; in the assay on A549, 25.4 µM; in the assay with DU-145, 11.6 µM.

As to `CN1C(=O)C(c2ccc3c(c2)OCO3)=C(c2ccccc2)C12C=CC(=O)C=C2`, the GI50 with MCF7 was 6.7 µM; in the assay on HepG2, 19.6 µM; in the assay with A549, 30.2 µM; with DU-145, 16.3 µM.

In the case of `O=C1C=CC2(C=C1)OC(=O)C(c1ccc(C(=O)O)cc1)=C2c1ccccc1`, the GI50 in the assay with MCF7 was determined as 3.5 µM; in the assay on HepG2 it was 6.3 µM; in the assay on A549, 6.3 µM; with DU-145 it was 4.8 µM.

For `CN1C(=O)C(c2ccc(CO)cc2)=C(c2ccccc2)C12C=CC(=O)C=C2`, the GI50 with MCF7 is 7.6 µM; with HepG2, 7.7 µM; with A549, 13.6 µM; in the assay on DU-145, 11.5 µM.

For the molecule `CSc1ccc(C2=C(c3ccccc3)C3(C=CC(=O)C=C3)N(C)C2=O)cc1`, the 50% growth inhibitory concentration (GI50) in the assay with MCF7 turned out to be 15.8 µM; with HepG2, 18.7 µM; in the assay with A549 it was 50.4 µM; with DU-145, 26.4 µM.

Take `CN1C(=O)C(c2ccc(C(F)(F)F)cc2)=C(c2ccccc2)C12C=CC(=O)C=C2`: the GI50 in the assay on MCF7 is 8.1 µM; in the assay with HepG2 it was 13.7 µM; with A549, 30.3 µM; in the assay on DU-145 it was 17.6 µM.

Turning to `COC(=O)/C=C/C1=C(c2ccccc2)C2(C=CC(=O)C=C2)OC1=O`, the GI50 amounted to 1.2 µM with MCF7, 6.3 µM in the assay on HepG2, 7.8 µM in the assay with A549 and 4.3 µM in the assay on DU-145.

Consider `CN1C(=O)C(c2ccc(C=O)s2)=C(c2ccccc2)C12C=CC(=O)C=C2`, for which the GI50 in the assay on MCF7 turned out to be 3.6 µM; with HepG2, 13.9 µM; in the assay on A549 it was 16.6 µM; in the assay on DU-145, 8.2 µM.

Consider `CC/C(=C(\c1ccccc1)c1ccc(OCCN(C)C)cc1)c1ccccc1` [TAMOXIFEN], for which the GI50 was found to be 8 µM in the assay on MCF7, 24.4 µM in the assay on A549 and 19.3 µM in the assay with DU-145.

Regarding `Cc1ccc(C2=C(c3ccccc3)C3(C=CC(=O)C=C3)N(C)C2=O)cc1Cl`, the GI50 is 7.4 µM in the assay with MCF7, 10.4 µM in the assay on HepG2, 21.1 µM in the assay with A549 and 12.1 µM in the assay with DU-145.

As to `COc1ccc(C2=C(c3ccccc3)C3(C=CC(=O)C=C3)OC2=O)cc1`, the GI50 in the assay on MCF7 stood at 1.8 µM; with HepG2 it was 3.4 µM; in the assay on A549, 7.3 µM; in the assay with DU-145, 4.1 µM.

Consider `CN1C(=O)C(c2ccoc2)=C(c2ccccc2)C12C=CC(=O)C=C2`, for which the 50% growth inhibitory concentration (GI50) in the assay on MCF7 was 52.7 µM; in the assay with HepG2, 62.8 µM; in the assay with A549, 126 µM; in the assay on DU-145, 91.2 µM.

On to `O=Cc1ccc(C2=C(c3ccccc3)C3(C=CC(=O)C=C3)OC2=O)s1`, for which the GI50 in the assay on MCF7 was 3.4 µM; in the assay with HepG2, 2.6 µM; with A549 it was 4.6 µM; in the assay on DU-145, 4 µM.

`COc1ccc(C2=C(c3ccccc3)C3(C=CC(=O)C=C3)N(C)C2=O)c(OC)c1`: the concentration for 50% growth inhibition (GI50) in the assay with MCF7 stood at 71.7 µM; with HepG2 it was 69.1 µM; in the assay with A549, 101 µM; in the assay on DU-145, 62.7 µM.

With `CN1C(=O)C(c2ccccc2)=C(c2ccccc2)C12C=CC(=O)C=C2`, the concentration for 50% growth inhibition (GI50) was 8.2 µM in the assay with MCF7, 9.2 µM in the assay with HepG2, 22.5 µM in the assay with A549 and 15.5 µM in the assay on DU-145.

On to `CN1C(=O)C(c2ccc(C=O)cc2)=C(c2ccccc2)C12C=CC(=O)C=C2`, for which the concentration for 50% growth inhibition (GI50) with MCF7 stood at 11.1 µM; in the assay on HepG2 it was 12.7 µM; in the assay on A549, 36.2 µM; in the assay on DU-145, 18.2 µM.

With `COc1cccc2c1C(=O)c1c(O)c3c(c(O)c1C2=O)C[C@@](O)(C(=O)CO)C[C@@H]3O[C@H]1C[C@H](N)[C@H](O)[C@H](C)O1` [DOXORUBICIN], the GI50 in the assay with MCF7 was 1.6 µM; with HepG2, 1.4 µM; in the assay on A549, 1.9 µM; in the assay on DU-145, 0.95 µM.

Regarding `O=C1C=CC2(C=C1)OC(=O)C(c1ccc(CO)cc1)=C2c1ccccc1`, the GI50 in the assay on MCF7 came out at 1.7 µM; with HepG2, 3.3 µM; in the assay on A549, 8.1 µM; in the assay with DU-145, 2.4 µM.

Turning to `CN1C(=O)C(c2cc3ccccc3s2)=C(c2ccccc2)C12C=CC(=O)C=C2`, the GI50 in the assay on MCF7 is 4.2 µM; in the assay with HepG2 it was 7.2 µM; in the assay on A549, 18.8 µM; with DU-145, 9 µM.

For the molecule `O=C1C=CC2(C=C1)OC(=O)C(c1ccc(O)cc1)=C2c1ccccc1`, the GI50 in the assay with MCF7 was 3.4 µM; in the assay with HepG2, 3.5 µM; in the assay with A549 it was 6.2 µM; with DU-145, 2.7 µM.

For the molecule `COc1ccc(C2=C(c3ccccc3)C3(C=CC(=O)C=C3)N(C)C2=O)cc1`, the GI50 in the assay on MCF7 worked out at 45.4 µM; in the assay on HepG2, 61.7 µM; in the assay on A549 it was 98 µM; with DU-145, 55.7 µM.

Consider `CN1C(=O)C(c2cccc(Cl)c2Cl)=C(c2ccccc2)C12C=CC(=O)C=C2`, for which the GI50 in the assay on MCF7 is 9.9 µM; in the assay on HepG2 it was 10.5 µM; in the assay on A549, 27.6 µM; with DU-145 it was 14 µM.

As for `CN1C(=O)C(c2cccc3ccccc23)=C(c2ccccc2)C12C=CC(=O)C=C2`, the GI50 in the assay with MCF7 stood at 2.4 µM; with HepG2, 6.12 µM; with A549 it was 17.3 µM; with DU-145, 6.3 µM.
